Calls of active or inactive are those of the source. The rule behind the calls is not given here.
What was measured:
Quadruplex DNA [1] = assay: Binding affinity to C9orf72 (G4C2)4 G4 quadruplex DNA (unknown origin) assessed as change in chemical shift at pH 7 in 25 to 45 degree C by one-dimensional 1H-NMR analysis; assay type: nucleic-acid assay
Method in brief: (§1)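 Oligos (100 μM) annealed at 95 °C for 15 min, cooled slowly overnight in 70 mM KCl, 20 mM potassium phosphate, pH 7.0. NMR samples held 0.1 mM DNA or RNA. Compounds from ~50 mM DMSO-d6 stocks, titrated at G4:compound ratios 1:1 to 1:10 (RNA 1:3, 1:5, 1:10). Imino-region 1D 1H spectra at 25 °C; further spectra at pH 6 and 7, at 25, 35 and 45 °C.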

Quadruplex DNA [2] = assay: Binding affinity to C9orf72 (G4C2)4 G4 quadruplex DNA (unknown origin) assessed as change in chemical shift at pH 6 in 25 to 45 degree C by one-dimensional 1H-NMR analysis; assay type: nucleic-acid assay; method in brief: as §1
Quadruplex DNA [3] = assay: Binding affinity to 3'-FAM labeled C9orf72 (G4C2)4 G4 quadruplex DNA (unknown origin) assessed as decrease in fluorescence intensity by fluorescence intensity assay; assay type: nucleic-acid assay
Method in brief: (§2)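 3'-FAM-labelled DNA (G4C2)4 G4 or RNA (G4C2)2 G4 annealed at 98 °C for 10 min in 10 mM K+ buffer (8 mM KCl, 2 mM KH2PO4, pH 6.8), 1 μM final, slowly cooled. Compound titrated 0.1–10 mM in same buffer at room temperature. Fluorescence read at ex/em 470/520 nm. KD from nonlinear one-site specific binding fit with Hill slope.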

Quadruplex DNA [4] = assay: Binding affinity to C9orf72 (G4C2)4 G4 quadruplex DNA (unknown origin) assessed as change in chemical shift by one-dimensional 1H-NMR analysis; assay type: nucleic-acid assay; method in brief: as §1
Quadruplex DNA [5] = assay: Binding affinity to C9orf72 (G4C2)4 G4 quadruplex DNA (unknown origin) assessed as compound-DNA complex formation at pH 6 in 25 degree C by circular dichroism spectroscopy; assay type: nucleic-acid assay
Method in brief: (§3)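 G4 at 15 μM mixed with compound at 1:10 molar ratio, pH 6 or pH 7. CD spectra recorded at 25 °C in a 1 mm quartz cuvette as the mean of three scans, buffer subtracted.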

Quadruplex DNA [6] = assay: Binding affinity to C9orf72 (G4C2)4 G4 quadruplex DNA (unknown origin) assessed as compound-DNA complex formation at pH 7 in 25 degree C by circular dichroism spectroscopy; assay type: nucleic-acid assay; method in brief: as §3
Quadruplex DNA [7] = assay: Binding affinity to C9orf72 (G4C2)2 G4 quadruplex RNA (unknown origin) assessed as compound-DNA complex formation at pH 6 in 25 degree C by circular dichroism spectroscopy; assay type: nucleic-acid assay; method in brief: as §3
Quadruplex DNA [8] = assay: Binding affinity to C9orf72 (G4C2)2 G4 quadruplex RNA (unknown origin) assessed as compound-DNA complex formation at pH 7 in 25 degree C by circular dichroism spectroscopy; assay type: nucleic-acid assay; method in brief: as §3
Quadruplex DNA [9] = assay: Stabilization of C9orf72 (G4C2)4 G4 quadruplex DNA (unknown origin) assessed as thermal stability by measuring melting temperature at pH 7 by circular dichroism spectroscopy; assay type: nucleic-acid assay
Method in brief: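 G4 at 15 μM with compound at 1:10 molar ratio, pH 7. CD signal followed from 25 to 95 °C at 1 °C/min at one wavelength (290 nm for DNA G4). Absorbance normalised as (Abst − min)/(max − min), then fitted to a Boltzmann sigmoid.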

[10] = Permeability of compound in PBS buffer at 500 uM incubated for 18 hrs by PAMPA assay; assay type: ADME
Method in brief: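 PAMPA: donor membrane coated with 4% lecithin in dodecane. 500 μM compound added to duplicate donor wells over PBS acceptor wells, incubated 18 h at 37 °C. Acceptor solution scanned 200–500 nm to find peak absorbance, referenced to equilibrium standards and a DMSO/PBS blank. n = 5.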

HEK-293T [11] = assay: Cytotoxicity in human HEK293T cells assessed as reduction in cell viability upto 0.1 ug/ml incubated for 24 hrs by MTT assay; assay type: toxicity, cell-based; conditions: dose < 0.1 µg/ml
Method in brief: (§4)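 HEK293T cells seeded at 5 × 10^3 per well, grown 24 h in DMEM with 10% FBS. Compounds in DMSO added at 0.1, 1 and 10 μg/mL for 24 h. MTT (5 mg/mL stock) added for 4 h at 37 °C, formazan dissolved in DMSO, absorbance read at 570 nm. n = 4 culture batches.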

Erythrocyte [12] = assay: Hemolytic activity in rabbit RBC assessed as hemolysis at 250 to 1000 ug/ml incubated for 1 hr by microtiter plate method; assay type: toxicity, cell-based, Oryctolagus cuniculus; conditions: DDE = dose-dependent effect, dose 250-1000 µg/ml
Method in brief: (§5)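 Fresh rabbit red cells washed in PBS and used as a 2% suspension. Compounds diluted in PBS to final 250, 500 and 1000 μg/mL, mixed with an equal volume of cells, incubated 1 h at 37 °C. After centrifugation, supernatant absorbance read at 570 nm. Controls: 10% Triton X-100 (positive), 1% DMSO in PBS (negative). n = 3 preparations.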

HT-22 = assay: Neuroprotective activity in retinoic acid and cAMP differentiated mouse HT-22 cells assessed as decrease in glutamate induced cellular ROS level incubated for 1 hrs by DCFH-DA based […]; assay type: functional, cell-based; conditions: DDE = dose-dependent effect
Method in brief: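 HT22 cells differentiated for 48 h with 10 μM retinoic acid and 500 μM cAMP in DMEM with 0.5% FBS. 5 mM L-glutamate given for 24 h, then 10 μM DCFH-DA loaded for 30 min at 37 °C and washed off. Compounds at 2 μg/mL added for 1 h; Rosup served as positive control. DCF read at 488/525 nm on a plate reader. n = 18–42 wells from three batches.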

Quadruplex DNA [13] = assay: Binding affinity to 3'-FAM labeled C9orf72 (G4C2)2 G4 quadruplex RNA (unknown origin) assessed as decrease in fluorescence intensity by fluorescence intensity assay; assay type: nucleic-acid assay; method in brief: as §2
Quadruplex DNA [14] = assay: Binding affinity to C9orf72 (G4C2)2 G4 quadruplex RNA (unknown origin) assessed as change in chemical shift by one-dimensional 1H-NMR analysis; assay type: nucleic-acid assay; method in brief: as §1
HEK-293T [15] = assay: Cytotoxicity in human HEK293T cells assessed as reduction in cell viability upto 10 ug/ml incubated for 24 hrs by MTT assay; assay type: toxicity, cell-based; conditions: dose < 10 µg/ml; method in brief: as §4
Erythrocyte [16] = assay: Hemolytic activity in rabbit RBC assessed as hemolysis at 1000 ug/ml incubated for 1 hr by microtiter plate method; assay type: toxicity, cell-based, Oryctolagus cuniculus; conditions: dose 1000 µg/ml; method in brief: as §5
N2a [17] = assay: Neuroprotective activity in mouse Neuro2a cells transfected DNA (G4C2)29 C9orf 72 ALS/FTD cell model assessed as reduction in G4C2 RNA foci at 1 ug/ml incubated for 2 days by DAPI staining based immunofluorescence analysis; assay type: functional; conditions: dose 1.0 µg/ml, time 2.0 day
Method in brief: (§6)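 Neuro2a cells on coverslips transfected with a pHR-Tre3G-29xGGGGCC-12xMS2 plasmid, then treated with compound at 1 μg/mL for 2 days. Fixed in 4% PFA and permeabilised. Hybridised 3 h at 46 °C with Cy3-labelled G4C2-target and Cy5-labelled CAGG probes, co-stained for hnRNP H, DAPI counterstain. Foci per cell counted by confocal microscopy; n = 17–25 coverslips from three batches.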

Drosophila [18] = assay: Inhibition of eye degeneration in GMR-GAL4-(G4C2)29 Drosophila expressing (G4C2)29 in eyes C9orf72 ALS/FTD model assessed as smoothening of eyes at 100 uM, po incubated 7 day by stereomicroscopy; assay type: functional, organism-based
Method in brief: (§7)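 Parent flies crossed on solid food containing compound at 100 μM, DMSO vehicle. F1 larvae fed continuously until eclosion, then moved to compound-free food. Eyes of day-7 adults imaged by CCD camera on a stereomicroscope, with SEM of heads. Affected and total eye area measured to give degeneration ratio. n = 7–18 flies.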

Drosophila [19] = assay: Inhibition of eye degeneration in GMR-GAL4-(G4C2)29 Drosophila expressing (G4C2)29 in eyes C9orf72 ALS/FTD model assessed as reflective eyes at 100 uM, po incubated 7 day by stereomicroscopy; assay type: functional, organism-based; method in brief: as §7
Drosophila [20] = assay: Inhibition of eye degeneration in GMR-GAL4-(G4C2)29 Drosophila expressing (G4C2)29 in eyes C9orf72 ALS/FTD model assessed as reduction in rough-eye phenotype at 100 uM, po incubated 7 day by stereomicroscopy; assay type: functional, organism-based; method in brief: as §7
[21] = Inhibition of locomotor deficit in OK371-GAL4-(G4C2)29 Drosophila expressing (G4C2)29 in motor neuron C9orf72 ALS/FTD model assessed as reduction in flies staying at the bottom of flask at 100 uM, po during larval stage by climbing assay relative to control (Rvb= 18.25%); assay type: functional; design: scale not given: the % may be the effect or the level left
Method in brief: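 Compound at 100 μM in solid food, DMSO vehicle, given from parental cross until F1 eclosion, then regular food. Climbing test on 7-day-old adults: percentage of flies remaining below 2 cm of the tube at 25 s. n = 8 experimental batches.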

N2a [22] = assay: Neuroprotective activity in mouse Neuro2a cells transfected DNA (G4C2)29 C9orf 72 ALS/FTD cell model assessed as increase in cell viability at 1 ug/ml by DAPI staining based immunofluorescence analysis; assay type: functional; conditions: dose 1.0 µg/ml
Quadruplex DNA [23] = assay: Binding affinity to C9orf72 (G4C2)2 G4 quadruplex DNA (unknown origin) assessed as change in chemical shift by one-dimensional 1H-NMR analysis; assay type: nucleic-acid assay
Method in brief: (§8)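 Oligonucleotide annealed at 100 μM by heating to 95 °C for 15 min, then cooled slowly to room temperature overnight in 70 mM KCl, 20 mM potassium phosphate, pH 7.0. NMR samples held 0.1 mM G4 in the same buffer. Compound stocks were about 50 mM in DMSO-d6. Titrated into G4; imino-region 1D 1H spectra recorded at 25 °C and compared with G4-only and DMSO control spectra.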

Quadruplex DNA [24] = assay: Binding affinity to human telomeric htel21-T18 (d[(GGGTTA)2GGGTTTGGG]) G4 quadruplex DNA assessed as change in chemical shift by one-dimensional 1H-NMR analysis; assay type: nucleic-acid assay; method in brief: as §8
N2a [25] = assay: Neuroprotective activity in mouse Neuro2a cells transfected DNA (G4C2)29 C9orf 72 ALS/FTD cell model assessed as CAGG RNA foci abundance at 1 ug/ml incubated for 2 days by DAPI staining based immunofluorescence analysis; assay type: functional; conditions: dose 1.0 µg/ml, time 2.0 day; method in brief: as §6

Compound | Activity (Quadruplex DNA [1]) | Activity (Quadruplex DNA [2]) | Kd (Quadruplex DNA [3]) | Activity (Quadruplex DNA [4]) | Activity (Quadruplex DNA [5]) | Activity (Quadruplex DNA [6]) | Activity (Quadruplex DNA [7]) | Activity (Quadruplex DNA [8]) | Activity (Quadruplex DNA [9]) | permeability [10] | Activity (HT-22) | Activity (Quadruplex DNA [14]) | Activity (HEK-293T [15]) | Activity (Erythrocyte [16]) | Activity (N2a [17]) | Activity (Drosophila [18]) | Activity (Drosophila [19]) | Activity (Drosophila [20]) | Activity [21] | Activity (N2a [22]) | other results
COc1c2c(c(O)c3c(=O)c4cccc(O[C@@H]5OC(C(=O)O)=C[C@H](O)[C@H]5O)c4oc13)-c1c(cc(CC(C)=O)c(C(=O)O)c1O)CC2 | Active | Active | 3 mM | Active | Active | Active | Active | Active | Active | Permeable | Dde | – | – | – | – | – | – | – | – | – | Activity (HEK-293T [11]): Toxic; Activity (Erythrocyte [12]): Dde
CC(=O)Cc1cc2c(c(O)c1C(=O)O)-c1c(c(O)c3oc4c(O[C@@H]5OC(C(=O)O)=C[C@H](O)[C@H]5O)cccc4c(=O)c3c1O)CC2 | Active | Active | 2.2 mM | Active | Active | Active | Active | Active | Active | Permeable | Dde | Active | Non-Toxic | Non-Toxic | Active | Active | Active | Active | 5.125% | Active | Kd (Quadruplex DNA [13]): 3 mM
N=C(N)c1ccc(-c2ccc(-c3ccc(-c4ccc(C(=N)N)cn4)o3)o2)nc1 | – | – | – | Active | – | – | – | – | – | Impermeable | – | Active | – | – | – | – | – | – | – | – | Activity (Quadruplex DNA [23]): Active; Activity (Quadruplex DNA [24]): Active
CC12CC3CC(C)(C1)CC(N)(C3)C2 [MEMANTINE] | – | – | – | – | – | – | – | – | – | Permeable | – | – | – | – | – | – | – | – | – | – | –
CC(=O)Cc1cc2c(c(O)c1C(=O)O)-c1c(c(O)c3oc4c(O[C@@H]5O[C@H](C(=O)O)[C@@H](O)[C@H](O)[C@H]5O)cccc4c(=O)c3c1O)CC2 | Active | Active | 2.8 mM | Active | Active | Active | Active | Active | Active | Permeable | Dde | – | Non-Toxic | Non-Toxic | Active | Active | Active | Active | 10.625% | Active | Activity (N2a [25]): Active

Source: ChEMBL document CHEMBL5108069, “Selective C9orf72 G-Quadruplex-Binding Small Molecules Ameliorate Pathological Signatures of ALS/FTD Models” (J Med Chem, 2022)
